Experimental data reported in ChEMBL document CHEMBL4689842, “EUbOPEN Chemogenomics Library wave 1” (2021).

System: Fibroblast
Assay: Multiplex assay against human fibroblast
Type: toxicity, cell-based
Method in brief: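 Values for tubulin, mitochondrial-mass and membrane-permeability phenotypes are per cents of cells with healthy nuclei. These cells were identified by CellPathfinder machine-learning gating of live cells that had been stained at seeding with Hoechst33342, BioTracker Green Microtubule Cytoskeleton Dye, MitoTracker Red and Annexin V Alexa Fluor 680 and imaged on a CQ1 microscope at 37°C and 5% CO2 after compound addition. The gating first set Hoechst high-intensity objects apart from normal cells, then split normal cells into healthy, pyknosed or fragmented nuclei, and pyknosed cells into mitotic or apoptotic.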

[1] = 12 h, 1 µM, compound concentration 1 uM, replicate 1
[2] = 12 h, 1 µM, compound concentration 1 uM, replicate 2
[3] = 12 h, 10 µM, compound concentration 10 uM, replicate 1
[4] = 12 h, 10 µM, compound concentration 10 uM, replicate 2
[5] = 24 h, 1 µM, compound concentration 1 uM, replicate 1
[6] = 24 h, 1 µM, compound concentration 1 uM, replicate 2
[7] = 24 h, 10 µM, compound concentration 10 uM, replicate 1
[8] = 24 h, 10 µM, compound concentration 10 uM, replicate 2
[9] = 48 h, 1 µM, compound concentration 1 uM, replicate 1
[10] = 48 h, 1 µM, compound concentration 1 uM, replicate 2
[11] = 48 h, 10 µM, compound concentration 10 uM, replicate 1
[12] = 48 h, 10 µM, compound concentration 10 uM, replicate 2

`CCCCCNC(=N)N/N=C/c1c[nH]c2ccc(OC)cc12.O=C(O)/C=C\C(=O)O` [TEGASEROD MALEATE] was tested, and the “Population Apoptotic (%)” value [1] was 65%, the “Population Fragmented Nuclei (%)” value [1] was 25% and the “Population Healthy Nuclei (%)” value [1] was 47%. For the same molecule, the “Population Hoechst High Intensity Objects (%)” value [1] was 8%, the “Population Membrane Permeable-Phenotype (%)” value [1] was 10% and the “Population Mitochondria Different-Phenotype (%)” value [1] was 0%. The “Population Mitotic Cells (%)” value [1] was 34%, the “Population Normal (%)” value [1] was 91% and the “Population Pyknosed Nuclei (%)” value [1] was 27%. For the same molecule, the “Population Tubulin-Different-Phenotype (%)” value [1] was 22%, the “Total Cell Count” value [1] was 114 and the “Population Apoptotic (%)” value [2] was 20%. For the same molecule, the “Population Fragmented Nuclei (%)” value [2] was 12%, the “Population Healthy Nuclei (%)” value [2] was 79% and the “Population Hoechst High Intensity Objects (%)” value [2] was 3%. The “Population Membrane Permeable-Phenotype (%)” value [2] was 4%, the “Population Mitochondria Different-Phenotype (%)” value [2] was 22% and the “Population Mitotic Cells (%)” value [2] was 80%. For the same molecule, the “Population Normal (%)” value [2] was 96%, the “Population Pyknosed Nuclei (%)” value [2] was 8% and the “Population Tubulin-Different-Phenotype (%)” value [2] was 14%. The “Total Cell Count” value [2] was 74, the “Population Apoptotic (%)” value [3] was 50% and the “Population Fragmented Nuclei (%)” value [3] was 34%. For the same molecule, the “Population Healthy Nuclei (%)” value [3] was 12%, the “Population Hoechst High Intensity Objects (%)” value [3] was 20% and the “Population Membrane Permeable-Phenotype (%)” value [3] was 6%. For the same molecule, the “Population Mitochondria Different-Phenotype (%)” value [3] was 50%, the “Population Mitotic Cells (%)” value [3] was 49% and the “Population Normal (%)” value [3] was 80%. The “Population Pyknosed Nuclei (%)” value [3] was 52%, the “Population Tubulin-Different-Phenotype (%)” value [3] was 62% and the “Total Cell Count” value [3] was 155. For the same molecule, the “Population Apoptotic (%)” value [4] was 100%, the “Population Fragmented Nuclei (%)” value [4] was 22% and the “Population Healthy Nuclei (%)” value [4] was 3%. For the same molecule, the “Population Hoechst High Intensity Objects (%)” value [4] was 35%, the “Population Membrane Permeable-Phenotype (%)” value [4] was 100% and the “Population Mitochondria Different-Phenotype (%)” value [4] was 100%. For the same molecule, the “Population Mitotic Cells (%)” value [4] was 0%, the “Population Normal (%)” value [4] was 64% and the “Population Pyknosed Nuclei (%)” value [4] was 73%. The “Population Tubulin-Different-Phenotype (%)” value [4] was 100%, the “Total Cell Count” value [4] was 64 and the “Population Apoptotic (%)” value [5] was 52%. The “Population Fragmented Nuclei (%)” value [5] was 24%, the “Population Healthy Nuclei (%)” value [5] was 56% and the “Population Hoechst High Intensity Objects (%)” value [5] was 10%. The “Population Membrane Permeable-Phenotype (%)” value [5] was 15%, the “Population Mitochondria Different-Phenotype (%)” value [5] was 1% and the “Population Mitotic Cells (%)” value [5] was 47%. For the same molecule, the “Population Normal (%)” value [5] was 90%, the “Population Pyknosed Nuclei (%)” value [5] was 18% and the “Population Tubulin-Different-Phenotype (%)” value [5] was 35%. For the same molecule, the “Total Cell Count” value [5] was 100, the “Population Apoptotic (%)” value [6] was 87% and the “Population Fragmented Nuclei (%)” value [6] was 10%. The “Population Healthy Nuclei (%)” value [6] was 77%, the “Population Hoechst High Intensity Objects (%)” value [6] was 5% and the “Population Membrane Permeable-Phenotype (%)” value [6] was 5%. The “Population Mitochondria Different-Phenotype (%)” value [6] was 21%, the “Population Mitotic Cells (%)” value [6] was 12% and the “Population Normal (%)” value [6] was 94%. For the same molecule, the “Population Pyknosed Nuclei (%)” value [6] was 12%, the “Population Tubulin-Different-Phenotype (%)” value [6] was 7% and the “Total Cell Count” value [6] was 89. For the same molecule, the “Population Apoptotic (%)” value [7] was 74%, the “Population Fragmented Nuclei (%)” value [7] was 39% and the “Population Healthy Nuclei (%)” value [7] was 7%. For the same molecule, the “Population Hoechst High Intensity Objects (%)” value [7] was 18%, the “Population Membrane Permeable-Phenotype (%)” value [7] was 12% and the “Population Mitochondria Different-Phenotype (%)” value [7] was 37%. For the same molecule, the “Population Mitotic Cells (%)” value [7] was 25%, the “Population Normal (%)” value [7] was 81% and the “Population Pyknosed Nuclei (%)” value [7] was 53%. For the same molecule, the “Population Tubulin-Different-Phenotype (%)” value [7] was 75%, the “Total Cell Count” value [7] was 133 and the “Population Apoptotic (%)” value [8] was 100%. The “Population Fragmented Nuclei (%)” value [8] was 44%, the “Population Healthy Nuclei (%)” value [8] was 26% and the “Population Hoechst High Intensity Objects (%)” value [8] was 39%. For the same molecule, the “Population Membrane Permeable-Phenotype (%)” value [8] was 100%, the “Population Mitochondria Different-Phenotype (%)” value [8] was 100% and the “Population Mitotic Cells (%)” value [8] was 0%. For the same molecule, the “Population Normal (%)” value [8] was 60%, the “Population Pyknosed Nuclei (%)” value [8] was 28% and the “Population Tubulin-Different-Phenotype (%)” value [8] was 100%. The “Total Cell Count” value [8] was 70, the “Population Apoptotic (%)” value [9] was 50% and the “Population Fragmented Nuclei (%)” value [9] was 37%. For the same molecule, the “Population Healthy Nuclei (%)” value [9] was 58%, the “Population Hoechst High Intensity Objects (%)” value [9] was 15% and the “Population Membrane Permeable-Phenotype (%)” value [9] was 10%. The “Population Mitochondria Different-Phenotype (%)” value [9] was 1%, the “Population Mitotic Cells (%)” value [9] was 50% and the “Population Normal (%)” value [9] was 84%. The “Population Pyknosed Nuclei (%)” value [9] was 4%, the “Population Tubulin-Different-Phenotype (%)” value [9] was 24% and the “Total Cell Count” value [9] was 115. For the same molecule, the “Population Apoptotic (%)” value [10] was 66%, the “Population Fragmented Nuclei (%)” value [10] was 23% and the “Population Healthy Nuclei (%)” value [10] was 72%. The “Population Hoechst High Intensity Objects (%)” value [10] was 18%, the “Population Membrane Permeable-Phenotype (%)” value [10] was 12% and the “Population Mitochondria Different-Phenotype (%)” value [10] was 3%. The “Population Mitotic Cells (%)” value [10] was 33%, the “Population Normal (%)” value [10] was 81% and the “Population Pyknosed Nuclei (%)” value [10] was 3%. For the same molecule, the “Population Tubulin-Different-Phenotype (%)” value [10] was 44%, the “Total Cell Count” value [10] was 94 and the “Population Apoptotic (%)” value [11] was 76%. The “Population Fragmented Nuclei (%)” value [11] was 48%, the “Population Healthy Nuclei (%)” value [11] was 20% and the “Population Hoechst High Intensity Objects (%)” value [11] was 33%. The “Population Membrane Permeable-Phenotype (%)” value [11] was 17%, the “Population Mitochondria Different-Phenotype (%)” value [11] was 23% and the “Population Mitotic Cells (%)” value [11] was 23%. For the same molecule, the “Population Normal (%)” value [11] was 66%, the “Population Pyknosed Nuclei (%)” value [11] was 30% and the “Population Tubulin-Different-Phenotype (%)” value [11] was 64%. For the same molecule, the “Total Cell Count” value [11] was 127, the “Population Apoptotic (%)” value [12] was 85% and the “Population Fragmented Nuclei (%)” value [12] was 52%. The “Population Healthy Nuclei (%)” value [12] was 15%, the “Population Hoechst High Intensity Objects (%)” value [12] was 45% and the “Population Membrane Permeable-Phenotype (%)” value [12] was 30%. For the same molecule, the “Population Mitochondria Different-Phenotype (%)” value [12] was 50%, the “Population Mitotic Cells (%)” value [12] was 15% and the “Population Normal (%)” value [12] was 54%. The “Population Pyknosed Nuclei (%)” value [12] was 31%, the “Population Tubulin-Different-Phenotype (%)” value [12] was 80% and the “Total Cell Count” value [12] was 115.
